According to ChEMBL document CHEMBL1137333, “Synthesis, radiosynthesis, and biological evaluation of carbon-11 labeled 2beta-carbomethoxy-3beta-(3'-((Z)-2-haloethenyl)phenyl)nortropanes: candidate radioligands for in vivo imaging of the serotonin transporter with positron emission tomography” (J Med Chem, 2006):

Tests used:
Cynomolgus monkey [1] = test: Ratio of uptake in occipital to cerebellum of anesthetized cynomolgus monkey after 65 mins; assay type: ADME, organism-based; details: in vivo
Outline: (§1)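 Baseline microPET (Concorde P4) in anesthetized cynomolgus monkey after injection of the [11C]-labelled tracer. Regional time-activity curves were taken, and each region's uptake was divided by cerebellum uptake (low-SERT reference) at 65, 85 and 105 min postinjection.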

Cynomolgus monkey [2] = test: Uptake in anesthetized cynomolgus monkey frontal after 3.5 mins; assay type: ADME, organism-based, Frontal cortex; details: in vivo
Outline: (§2)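 Baseline microPET scan (P4 scanner) of anesthetized cynomolgus monkeys after injection of the carbon-11 labelled nortropane tracer. Two baseline studies were run per tracer. Radioactivity was followed over time in regional brain time-activity curves.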

Cynomolgus monkey [3] = test: Uptake in anesthetized cynomolgus monkey pons after 85.0 mins; assay type: ADME, organism-based; details: in vivo
Outline: (§3)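 Baseline microPET (Concorde P4) scan in anesthetized cynomolgus monkeys after injection of the carbon-11 labeled tracer, with no chase drug. Regional brain time-activity curves were followed over the scan. Tracer radiochemical purity and specific activity were determined by analytical HPLC at the time of injection.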

Cynomolgus monkey [4] = test: Uptake in anesthetized cynomolgus monkey putamen after 135.0 mins; assay type: ADME, organism-based; details: in vivo, 2.25 h; outline: as §3
Cynomolgus monkey [5] = test: Uptake in anesthetized cynomolgus monkey thalamus after 135.0 mins; assay type: ADME, organism-based; details: in vivo, 2.25 h; outline: as §3
Cynomolgus monkey [6] = test: Uptake in anesthetized cynomolgus monkey midbrain after 0.5 mins; assay type: ADME, organism-based; details: in vivo; outline: as §2
Cynomolgus monkey [7] = test: Ratio of uptake in pons to cerebellum of anesthetized cynomolgus monkey after 105 mins; assay type: ADME, organism-based; details: in vivo, 1.75 h; outline: as §1
Cynomolgus monkey [8] = test: Uptake in anesthetized cynomolgus monkey putamen after 15.5 mins; assay type: ADME, organism-based; details: in vivo; outline: as §3
Cynomolgus monkey [9] = test: Ratio of uptake in occipital to cerebellum of anesthetized cynomolgus monkey after 85 mins; assay type: ADME, organism-based; details: in vivo; outline: as §1
Cynomolgus monkey [10] = test: Uptake in anesthetized cynomolgus monkey pons after 18.5 mins; assay type: ADME, organism-based; details: in vivo; outline: as §3
Cynomolgus monkey [11] = test: Uptake in anesthetized cynomolgus monkey medulla after 22.5 mins; assay type: ADME, organism-based, Medulla of organ; details: in vivo, 0.375 h; outline: as §2
Cynomolgus monkey [12] = test: Uptake in anesthetized cynomolgus monkey thalamus after 115.0 mins; assay type: ADME, organism-based; details: in vivo; outline: as §3
Cynomolgus monkey [13] = test: Uptake in anesthetized cynomolgus monkey cerebellum after 0.5 mins; assay type: ADME, organism-based; details: in vivo
Outline: (§4)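 Baseline microPET (Concorde P4) regional brain time-activity curves in anesthetized cynomolgus monkey following injection of the [11C]-labelled tracer, with radioactivity followed over the scan.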

Cynomolgus monkey [14] = test: Uptake in anesthetized cynomolgus monkey medulla after 115.0 mins; assay type: ADME, organism-based, Medulla of organ; details: in vivo; outline: as §2
Cynomolgus monkey [15] = test: Uptake in anesthetized cynomolgus monkey frontal after 135.0 mins; assay type: ADME, organism-based, Frontal cortex; details: in vivo, 2.25 h; outline: as §2
Cynomolgus monkey [16] = test: Uptake in anesthetized cynomolgus monkey caudate after 9.5 mins; assay type: ADME, organism-based, Caudate nucleus; details: in vivo; outline: as §4
Cynomolgus monkey [17] = test: Uptake in anesthetized cynomolgus monkey pons after 27.5 mins; assay type: ADME, organism-based; details: in vivo; outline: as §3
Cynomolgus monkey [18] = test: Ratio of uptake in medulla to cerebellum of anesthetized cynomolgus monkey after 105 mins; assay type: ADME, organism-based; details: in vivo, 1.75 h; outline: as §1
Cynomolgus monkey [19] = test: Uptake in anesthetized cynomolgus monkey cerebellum after 125.0 mins; assay type: ADME, organism-based, Macaca mulatta; details: rhesus monkey, in vivo; outline: as §4
Cynomolgus monkey [20] = test: Ratio of uptake in frontal to cerebellum of anesthetized cynomolgus monkey after 85 mins; assay type: ADME, organism-based; details: in vivo; outline: as §1
Cynomolgus monkey [21] = test: Ratio of uptake in putamen to cerebellum of anesthetized cynomolgus monkey after 105 mins; assay type: ADME, organism-based; details: in vivo, 1.75 h; outline: as §1
Cynomolgus monkey [22] = test: Uptake in anesthetized cynomolgus monkey pons after 135.0 mins; assay type: ADME, organism-based; details: in vivo, 2.25 h; outline: as §3
Cynomolgus monkey [23] = test: Ratio of uptake in pons to cerebellum of anesthetized cynomolgus monkey after 65 mins; assay type: ADME, organism-based; details: in vivo; outline: as §1
Cynomolgus monkey [24] = test: Uptake in anesthetized cynomolgus monkey thalamus after 125.0 mins; assay type: ADME, organism-based; details: in vivo; outline: as §3
Cynomolgus monkey [25] = test: Uptake in anesthetized cynomolgus monkey pons after 125.0 mins; assay type: ADME, organism-based; details: in vivo; outline: as §3
Cynomolgus monkey [26] = test: Uptake in anesthetized cynomolgus monkey midbrain after 35.0 mins; assay type: ADME, organism-based; details: in vivo; outline: as §2
Cynomolgus monkey [27] = test: Uptake in anesthetized cynomolgus monkey thalamus after 85.0 mins; assay type: ADME, organism-based; details: in vivo; outline: as §3
Cynomolgus monkey [28] = test: Uptake in anesthetized cynomolgus monkey pons after 45.0 mins; assay type: ADME, organism-based; details: in vivo, 0.75 h; outline: as §3
Cynomolgus monkey [29] = test: Uptake in anesthetized cynomolgus monkey cerebellum after 18.5 mins; assay type: ADME, organism-based, Macaca mulatta; details: rhesus monkey, in vivo; outline: as §4
Cynomolgus monkey [30] = test: Ratio of uptake in midbrain to cerebellum of anesthetized cynomolgus monkey after 65 mins; assay type: ADME, organism-based; details: in vivo; outline: as §1
Cynomolgus monkey [31] = test: Uptake in anesthetized cynomolgus monkey frontal after 15.5 mins; assay type: ADME, organism-based, Frontal cortex; details: in vivo; outline: as §2
Cynomolgus monkey [32] = test: Uptake in anesthetized cynomolgus monkey cerebellum after 2.5 mins; assay type: ADME, organism-based, Macaca mulatta; details: rhesus monkey, in vivo; outline: as §4
Cynomolgus monkey [33] = test: Uptake in anesthetized cynomolgus monkey occipital after 85.0 mins; assay type: ADME, organism-based, Macaca mulatta, Occipital cortex; details: rhesus monkey, in vivo; outline: as §2
Cynomolgus monkey [34] = test: Ratio of uptake in caudate to cerebellum of anesthetized cynomolgus monkey after 85 mins; assay type: ADME, organism-based; details: in vivo; outline: as §1
Cynomolgus monkey [35] = test: Uptake in anesthetized cynomolgus monkey midbrain after 105.0 mins; assay type: ADME, organism-based; details: in vivo, 1.75 h; outline: as §2
Cynomolgus monkey [36] = test: Uptake in anesthetized cynomolgus monkey medulla after 1.5 mins; assay type: ADME, organism-based, Medulla of organ; details: in vivo, 0.025 h; outline: as §2
Cynomolgus monkey [37] = test: Uptake in anesthetized cynomolgus monkey thalamus after 55.0 mins; assay type: ADME, organism-based; details: in vivo; outline: as §3
Cynomolgus monkey [38] = test: Uptake in anesthetized cynomolgus monkey putamen after 125.0 mins; assay type: ADME, organism-based; details: in vivo; outline: as §3
Cynomolgus monkey [39] = test: Uptake in anesthetized cynomolgus monkey occipital after 12.5 mins; assay type: ADME, organism-based, Macaca mulatta, Occipital cortex; details: rhesus monkey, in vivo; outline: as §2
Cynomolgus monkey [40] = test: Uptake in anesthetized cynomolgus monkey thalamus after 18.5 mins; assay type: ADME, organism-based; details: in vivo; outline: as §3
Cynomolgus monkey [41] = test: Uptake in anesthetized cynomolgus monkey pons after 55.0 mins; assay type: ADME, organism-based; details: in vivo; outline: as §3
Cynomolgus monkey [42] = test: Uptake in anesthetized cynomolgus monkey caudate after 115.0 mins; assay type: ADME, organism-based, Caudate nucleus; details: in vivo; outline: as §4
Cynomolgus monkey [43] = test: Uptake in anesthetized cynomolgus monkey midbrain after 27.5 mins; assay type: ADME, organism-based; details: in vivo; outline: as §2
Cynomolgus monkey [44] = test: Ratio of uptake in occipital to cerebellum of anesthetized cynomolgus monkey after 105 mins; assay type: ADME, organism-based; details: in vivo, 1.75 h; outline: as §1
Cynomolgus monkey [45] = test: Uptake in anesthetized cynomolgus monkey medulla after 9.5 mins; assay type: ADME, organism-based, Medulla of organ; details: in vivo; outline: as §2
Cynomolgus monkey [46] = test: Uptake in anesthetized cynomolgus monkey thalamus after 45.0 mins; assay type: ADME, organism-based; details: in vivo, 0.75 h; outline: as §3
Cynomolgus monkey [47] = test: Uptake in anesthetized cynomolgus monkey occipital after 4.5 mins; assay type: ADME, organism-based, Occipital cortex; details: in vivo, 0.075 h; outline: as §2
Cynomolgus monkey [48] = test: Ratio of uptake in thalamus to cerebellum of anesthetized cynomolgus monkey after 65 mins; assay type: ADME, organism-based; details: in vivo; outline: as §1
Cynomolgus monkey [49] = test: Uptake in anesthetized cynomolgus monkey caudate after 125.0 mins; assay type: ADME, organism-based, Caudate nucleus; details: in vivo; outline: as §4
Cynomolgus monkey [50] = test: Uptake in anesthetized cynomolgus monkey putamen after 27.5 mins; assay type: ADME, organism-based; details: in vivo; outline: as §3
Cynomolgus monkey [51] = test: Uptake in anesthetized cynomolgus monkey medulla after 105.0 mins; assay type: ADME, organism-based, Medulla of organ; details: in vivo, 1.75 h; outline: as §2
Cynomolgus monkey [52] = test: Ratio of uptake in caudate to cerebellum of anesthetized cynomolgus monkey after 65 mins; assay type: ADME, organism-based; details: in vivo; outline: as §1
Cynomolgus monkey [53] = test: Uptake in anesthetized cynomolgus monkey putamen after 2.5 mins; assay type: ADME, organism-based; details: in vivo; outline: as §3
Cynomolgus monkey [54] = test: Uptake in anesthetized cynomolgus monkey frontal after 9.5 mins; assay type: ADME, organism-based, Frontal cortex; details: in vivo; outline: as §2
Cynomolgus monkey [55] = test: Uptake in anesthetized cynomolgus monkey putamen after 6.5 mins; assay type: ADME, organism-based; details: in vivo; outline: as §3

SMILES: [11CH3]OC(=O)[C@@H]1C2CCC(C[C@@H]1c1cccc(/C=C/Br)c1)N2 (stereo not given in full)
- Ratio (Cynomolgus monkey [1]): 0.8
- Drug uptake (Cynomolgus monkey [2]): 1.07
- Drug uptake (Cynomolgus monkey [3]): 7.24
- Drug uptake (Cynomolgus monkey [4]): 6.51
- Drug uptake (Cynomolgus monkey [5]): 5.83
- Drug uptake (Cynomolgus monkey [6]): 0.01
- Ratio (Cynomolgus monkey [7]): 1.8
- Drug uptake (Cynomolgus monkey [8]): 6.07
- Ratio (Cynomolgus monkey [9]): 0.9
- Drug uptake (Cynomolgus monkey [10]): 6.46
- Drug uptake (Cynomolgus monkey [11]): 6.96
- Drug uptake (Cynomolgus monkey [12]): 6.26
- Drug uptake (Cynomolgus monkey [13]): 0.01
- Drug uptake (Cynomolgus monkey [14]): 6.59
- Drug uptake (Cynomolgus monkey [15]): 3.43
- Drug uptake (Cynomolgus monkey [16]): 4.35
- Drug uptake (Cynomolgus monkey [17]): 6.51
- Ratio (Cynomolgus monkey [18]): 1.7
- Drug uptake (Cynomolgus monkey [19]): 3.74
- Ratio (Cynomolgus monkey [20]): 1.2
- Ratio (Cynomolgus monkey [21]): 1.8
- Drug uptake (Cynomolgus monkey [22]): 7.4
- Ratio (Cynomolgus monkey [23]): 1.5
- Drug uptake (Cynomolgus monkey [24]): 6.09
- Drug uptake (Cynomolgus monkey [25]): 6.47
- Drug uptake (Cynomolgus monkey [26]): 7.4
- Drug uptake (Cynomolgus monkey [27]): 6.55
- Drug uptake (Cynomolgus monkey [28]): 6.91
- Drug uptake (Cynomolgus monkey [29]): 6.13
- Ratio (Cynomolgus monkey [30]): 1.6
- Drug uptake (Cynomolgus monkey [31]): 3.21
- Drug uptake (Cynomolgus monkey [32]): 1.1
- Drug uptake (Cynomolgus monkey [33]): 5.21
- Ratio (Cynomolgus monkey [34]): 1.5
- Drug uptake (Cynomolgus monkey [35]): 7.72
- Drug uptake (Cynomolgus monkey [36]): 0.4
- Drug uptake (Cynomolgus monkey [37]): 6.4
- Drug uptake (Cynomolgus monkey [38]): 6.69
- Drug uptake (Cynomolgus monkey [39]): 4.08
- Drug uptake (Cynomolgus monkey [40]): 5.21
- Drug uptake (Cynomolgus monkey [41]): 7.56
- Drug uptake (Cynomolgus monkey [42]): 6.42
- Drug uptake (Cynomolgus monkey [43]): 7.01
- Ratio (Cynomolgus monkey [44]): 0.9
- Drug uptake (Cynomolgus monkey [45]): 5.99
- Drug uptake (Cynomolgus monkey [46]): 6.07
- Drug uptake (Cynomolgus monkey [47]): 2.14
- Ratio (Cynomolgus monkey [48]): 1.3
- Drug uptake (Cynomolgus monkey [49]): 5.66
- Drug uptake (Cynomolgus monkey [50]): 6.85
- Drug uptake (Cynomolgus monkey [51]): 6.81
- Ratio (Cynomolgus monkey [52]): 1.4
- Drug uptake (Cynomolgus monkey [53]): 1.01
- Drug uptake (Cynomolgus monkey [54]): 2.85
- Drug uptake (Cynomolgus monkey [55]): 4.44
